# Source: PubChem (several laboratories)
# MT1-MMP act inh: blocks activation of human MT1-MMP; 360,000 tested, 0.061% active; GFP/RFP ratio change, % at 20 µM; HT1080 RFP-PRO-GFP cells, GFP/RFP ratio fluorescence, overnight; percent of plate control window, DMSO zero; AID 651647;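 active = GFP/RFP ratio change of at least 30% with cell ATP level not reduced by more than half and red fluorescence within 50% of control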
#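 Assay system – RFP-PRO-GFP reporter HT1080 cells · Compound dosing – single dose of 20 µM compound, 1% DMSO final · Incubation – overnight compound exposure at 37 °C · Measure – GFP/RFP fluorescence ratio · Benchmarks – DMSO wells and RFP-L50D-GFP cells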
# DDE Tn7 FP inh: disrupts Tn7 cyclic peptide binding to fibrin D-Dimer-E complex | FP displacement of FITC-Tn7 peptide from fibrin DD(E); 0% = median of compound wells per plate | inhibition, % at 8.3 µM | 370,000 tested, 0.13% active | AID 720508;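 active = inhibition above the mean of compounds falling within the control limits plus 3 SD of them, cut at about 14% in these data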;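 also: 0% = plate median of compound wells and 100% = 10 µM Aha-Tn7 peptide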
# Target sequence (P02675 whole entry, looked up): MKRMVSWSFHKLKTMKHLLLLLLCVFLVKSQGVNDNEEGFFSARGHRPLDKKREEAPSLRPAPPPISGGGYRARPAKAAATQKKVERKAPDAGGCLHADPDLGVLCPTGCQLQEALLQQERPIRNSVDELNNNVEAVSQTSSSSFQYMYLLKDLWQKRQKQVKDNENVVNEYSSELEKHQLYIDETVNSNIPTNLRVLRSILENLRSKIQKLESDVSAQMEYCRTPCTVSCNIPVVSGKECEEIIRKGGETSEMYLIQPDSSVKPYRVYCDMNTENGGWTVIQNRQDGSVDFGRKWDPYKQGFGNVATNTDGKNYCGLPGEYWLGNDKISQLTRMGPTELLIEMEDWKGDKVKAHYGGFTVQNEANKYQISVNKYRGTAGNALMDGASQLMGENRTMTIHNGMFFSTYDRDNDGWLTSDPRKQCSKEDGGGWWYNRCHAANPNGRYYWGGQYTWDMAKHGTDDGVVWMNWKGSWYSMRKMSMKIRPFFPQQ
#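 Assay system: human fibrin DD(E). Input: DD(E) 2 µM final. Medium: Tris buffer with calcium and detergent, pH 7.8. Compound dosing: single point at 8.3 µM. Timing: 10 min plus 3 h, room temperature. Technique: fluorescence polarization of the labelled Tn7 tracer. Read-out: percent inhibition. Replicates: singlicate testing.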
# SKN-1 inh: C. elegans SKN-1 inhibition; 360,000 tested, 0.49% active; AID 624304; inhibition, % at 21.8 µM; C. elegans VP596 Pgst-4::GFP/RFP ratio, acrylamide-induced, 24 h;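 active = interference check ratio from 0.5 to 1.5 plus GFP to RFP signal ratio inhibition reaching or exceeding a fixed threshold, cut at about 30% in these data, passing the limit was not always enough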
# Neddylation inh: cullin neddylation inhibition | AID 651699 | P61081+Q13564 | 360,000 tested, 0.58% active | calls only at 25 µM | TR-FRET cullin neddylation, biochemical; in the data active = inhibition above about 36%
# KLK7 zymogen act: activates the human kallikrein-7 zymogen; P49862; purified proKLK7, EDANS-DABCYL substrate fluorescence; 100% is mature enzyme control, 0% vehicle; activation, % at 7 µM; 370,000 tested, 0.9% active;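 active = activation above the mean of all tested compounds plus 3 SD, computed per campaign excluding outliers beyond control limits, cut at about 13% in these data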
# DDE Tn6 FP inh: inhibitors of Tn6 peptide binding to human fibrin DD(E) | P02675 | Fibrin DD(E) TRITC-Tn6 fluorescence polarization displacement | inhibition, % at 8.3 µM | 370,000 tested, 0.21% active | AID 720509;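 active = inhibition above a per-campaign cutoff: mean of compounds within control limits plus 3 SD, cut at about 15% in these data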;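 also: 0% = median of all compound wells on the plate and 100% = blocking peptide control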
# Neddyl inh conf: confirmation of human cullin neddylation inhibitors. shares compounds with Neddylation inh. TR-FRET cullin neddylation biochemical assay. 1,800 tested, 13% active. calls only at 25 µM; in the data active = inhibition above about 40%;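 also: neddylation substrate is the cullin 1 ring ligase complex with SKP2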
# Numbers without * were called inactive; i = inactive; . = no result given; + = active, no number. A selection: hits, their analogues and other compounds. The true share with any hit is near 2.2%.
SMILES,MT1-MMP act inh,DDE Tn7 FP inh,SKN-1 inh,Neddylation inh,KLK7 zymogen act,DDE Tn6 FP inh,Neddyl inh conf
Cc1cccc(C)c1NC(=O)CN(C)C(=O)CC1OC(=O)c2ccccc21 (stereo unspecified),9,6,-9,i,0,-4,.
O=C(COc1ccc(Cl)cc1)Nc1ccc(Cc2ccncc2)cc1,1,5,4,i,0,3,.
Clc1cccc(CSc2nccn2-c2ccccc2)c1,2,-1,12,i,0,-8,.
Cc1c(Cl)cccc1NC(=O)CC1SCCNC1=O (stereo unspecified),-8,0,22,i,0,3,.
COc1cc(OC)cc(C(=O)NCC(=O)OCC(=O)/C=C2/N(C)c3ccccc3C2(C)C)c1,4,-1,29,+,-1,-5,i
C=CCOc1ccccc1CNc1ccc2[nH]c(=O)[nH]c2c1,4,0,12,+,0,2,i
O=C(c1ccco1)N1CCN(C/C=C/c2ccccc2)CC1,2,-3,35*,i,-1,7,.
CCCCNC(=O)[C@@H]1CSC2c3ccc(OC)c(OC)c3C(=O)N21 (stereo partly specified),2,-4,-4,+,-2,-3,i
Cc1cccnc1CCNC(=O)CCc1nnc(-c2ccccc2)o1,1,-5,-2,i,0,2,.
CCOc1cc(CNCCSc2nnnn2C)cc(Br)c1OCc1ccccc1F,-2,-4,39*,i,1,3,.
CCOC(=O)C(=CNc1ccc(O)c(C(=O)OC)c1)C(=O)OCC,2,-1,20,+,4,5,i
COc1ccc(/C=N/NC(=O)c2nc(-c3ccccc3)n(-c3ccccc3)n2)c(O)c1,1,4,-6,+,-13,-5,.
OC(c1ccccn1)c1c[nH]c2ccccc12 (stereo unspecified),-1,-2,37*,i,0,1,.
Cc1ccc(/C=C/C(=O)Nc2cccnc2)o1,-3,3,-1,i,0,-5,.
Cc1ccc(O)c(/C=N/NC(=O)CN2CCCC2)c1,6,-3,10,+,-43,-2,i
COc1ccc(OC)c(CN2CCN(C(=O)c3ccco3)CC2)c1,6,-4,5,i,1,3,.
C/C(=N\N(c1ccccc1)c1ccccc1)c1ccc(O)cc1,1,-4,10,i,0,1,.
Cc1c(-c2nc(-c3ccc(C(F)(F)F)cc3)no2)n(C)oc1=O,1,5,-2,+,0,-4,i
Cc1cc(C)n(-c2cc(O)c(-n3nc(C)cc3C)cc2O)n1,1,-6,4,i,-1,-6,.
Nc1c(C(=O)NCc2ccccc2)c2nc3ccccc3nc2n1CCCN1CCOCC1,1,2,10,.,-65,2,.
Cc1cc(=O)[nH]c2cc(O)ccc12,9,-4,-2,.,-124,3,.
CC[C@]12CCCN3CCc4c(n(c5ccccc45)[C@](O)(C(=O)OC)C1)[C@@H]32,-1,-2,-2,+,7,-1,i
CCN(C(=O)COC(=O)c1cc(-c2cccc3ccccc23)nc2ccccc12)C1CCS(=O)(=O)C1 (stereo unspecified),-5,2,39*,i,-23,8,.
COc1ccc(/C=N/NC(=O)c2ccc(O)cc2O)cc1CSc1ccccn1,3,-3,-4,+,1,-15,i
Clc1ccc(-c2nc3c4ccccc4ccn3c2Cc2cccc(Cl)c2)cc1,-2,6,-5,i,-1,6,.
SMILES,MT1-MMP act inh,DDE Tn7 FP inh,SKN-1 inh,Neddylation inh,KLK7 zymogen act,DDE Tn6 FP inh,Neddyl inh conf
CCCCCOc1ccc(/C=C/c2c([N+](=O)[O-])c(=O)n(C)c(=O)n2C)cc1,-2,-4,13,i,-1,4,.
Cc1cccc(OCC(=O)O/N=C(\N)c2ccncc2)c1,2,-3,11,i,0,4,.
Cc1c(N=C2N=C(NC(=O)NC(C)(C)C)c3ccccc32)c(=O)n(-c2ccccc2)n1C,-8,1,3,i,0,2,.
COC(=O)c1sc(NC(=O)CSc2nnnn2-c2ccc(C)cc2C)nc1C,-2,1,1,i,1,-9,.
CCN1CCCC1Cn1cnc2c([nH]c3ccc(Cl)cc32)c1=O (stereo unspecified),-1,3,-8,i,0,-2,.
CCCc1cc(=O)oc2c(C)c3occ(C)c3cc12,-7,11,13,+,-1,0,i
COc1ccc(-c2nnc(N(C)C(=O)C3CCOC3)s2)cc1 (stereo unspecified),4,-4,0,i,1,3,.
CC(=O)c1cc(-c2ccc(Cl)c(C(F)(F)F)c2)c(=O)n2c1CCC2,.,0,.,.,1,-7,.
O=C(COc1ccccc1)NNc1c2ccccc2nc2ccccc12,19,1,5,i,2,-3,.
C=CCn1c(=O)c2ccccc2n2c(SCc3nc4ccccc4s3)nnc12,-1,-5,18,i,0,-2,.
C[C@@H]1CC=C[C@H]2[C@H]1C(=O)N(Cc1ccccc1)[C@H]2c1ccc(/C=C/c2ccccc2)cc1F,-8,1,0,+,0,-3,.
Cc1[nH]nc2c1C(c1ccc(O)cc1)C1=C(CC(C)(C)CC1=O)N2 (stereo unspecified),-4,-4,8,+,0,7,i
COc1ccc(NS(=O)(=O)c2cccc(C(=O)N/N=C/c3ccc(O)cc3)c2)cc1,-1,-2,-7,+,0,-10,i
Cc1cccc(CNc2ncnc3ccc(-c4ccc5c(c4)OCCO5)cc23)c1,10,-3,3,+,-1,-6,i
O=C(O)[C@@H]1Cc2c([nH]c3ccccc23)C2CCC(=O)N21 (stereo partly specified),-4,4,7,+,2,1,i
O=C(CN1C(=O)c2ccccc2C1=O)Nc1cc([N+](=O)[O-])ccc1O,12,-4,-14,i,0,8,.
CC(CCc1ccccc1)NC(=O)COC(=O)c1cccc(N(C)C)c1 (stereo unspecified),1,1,-13,+,0,1,i
Cc1ccc(NNC(=O)c2snnc2C)cc1Cl,1,1,-6,i,0,-5,.
